Data set [1] concerns P-gp. Put plainly: Efflux ratio in P-gp expressing MDCK cells. The format is ADME, cell-based, Canis lupus familiaris. Particulars: dog, MDCK-MDR1.
Data set [2] has as its system P-gp. Put plainly: Permeability in P-gp expressing MDCK cells. Format: ADME, cell-based, Canis lupus familiaris. Particulars: dog, MDCK-MDR1; read-out: permeability.
Data set [3] can be described thus: Dissociation constant, pKa of the compound. Format: physicochemical.
A short description of data set [4]: Drug metabolism in mouse microsomes. The format is ADME, Microsome.
The next data set relates to Plasma. The data set is described as follows: Plasma concentration in PDAPP (V717F) transgenic mouse at 100 mg/kg, sc. Particulars: in vivo. The format is ADME, organism-based. An outline of the steps: (§1)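 Brain and plasma samples from PDAPP mice dosed subcutaneously were homogenized (brain) and mixed with methanol/acetonitrile (1:1, v/v) containing internal standard to precipitate protein. After centrifugation, supernatant was diluted 4-fold with water/methanol (1:1, v/v). Drug was quantified against calibration standards by LC–MS/MS on a C18 column.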

A further data set concerns Brain. The data set is described as follows: Drug level in brain of PDAPP (V717F) transgenic mouse at 100 mg/kg, sc. The format is ADME, organism-based. Particulars: in vivo, read-out: Drug uptake. An outline of the steps:
as §1

The efflux ratio is the permeability from basolateral to apical divided by that in the opposite direction, in the common usage. In the case of `NC1=NC2CCC(OC(=O)c3cccc(Cl)c3)CC2CS1.O=C(O)C(F)(F)F` (stereo not given), the efflux ratio in the data set on P-gp [1] was 2.7. For the same compound, the Papp in the data set with P-gp [2] stood at 7.2 ×10⁻⁶ cm/s.
The term pKa denotes the pH at which an ionisable group is half protonated. High values mean a group that holds its proton tightly, low ones a group that gives up its proton readily. For `Cl.NC1=NC2CCC(NC(=O)c3cccc(Cl)c3)CC2CS1` (stereo not given), the pKa in data set [3] was 9.7. In the data set on P-gp [1], the efflux ratio amounted to 10. Also, in the data set with P-gp [2], the Papp was found to be 2.9 ×10⁻⁶ cm/s.
In turn, `NC1=NC23CCC(NC(=O)c4cccc(Cl)c4)CC2(COC3)CS1` (racemic) showed a pKa in data set [3] of 8.2.
Take `Cl.NC1=N[C@]23CC[C@H](NC(=O)c4cccc(Cl)c4)C[C@@H]2[C@@H](COC3)S1`: the pKa in data set [3] stood at 9. Further, the efflux ratio in the data set on P-gp [1] amounted to 8.5. For the same compound, the Papp in the data set on P-gp [2] amounted to 2.2 ×10⁻⁶ cm/s.
For `NC1=NC2CCC(NC(=O)c3cccc(Cl)c3)CC2CS1` (stereo not given), the Drug metabolism result in data set [4] is reported as “metabolite_notdetected”. Moreover, the concentration in the data set with Plasma was 9.3 µM; with Brain, 0.75 µM.
In the same order, the values of `NC1=N[C@]23CC[C@H](NC(=O)c4cccc(Cl)c4)C[C@@H]2[C@@H](COC3)S1` are “metabolite_notdetected”, 6.7 µM and 0.61 µM.

The values above are taken from ChEMBL document CHEMBL3585284, “Preparation and biological evaluation of conformationally constrained BACE1 inhibitors” (Bioorg Med Chem, 2015).
